# Measurements collected from several papers.
# Each line is one published result; the experiments were not run side by side.
# Target: Serine/threonine-protein kinase TAO2 (TAOK2, Homo sapiens, UniProt Q9UL54)
# Residues used in one study (Q9UL54 1-1235): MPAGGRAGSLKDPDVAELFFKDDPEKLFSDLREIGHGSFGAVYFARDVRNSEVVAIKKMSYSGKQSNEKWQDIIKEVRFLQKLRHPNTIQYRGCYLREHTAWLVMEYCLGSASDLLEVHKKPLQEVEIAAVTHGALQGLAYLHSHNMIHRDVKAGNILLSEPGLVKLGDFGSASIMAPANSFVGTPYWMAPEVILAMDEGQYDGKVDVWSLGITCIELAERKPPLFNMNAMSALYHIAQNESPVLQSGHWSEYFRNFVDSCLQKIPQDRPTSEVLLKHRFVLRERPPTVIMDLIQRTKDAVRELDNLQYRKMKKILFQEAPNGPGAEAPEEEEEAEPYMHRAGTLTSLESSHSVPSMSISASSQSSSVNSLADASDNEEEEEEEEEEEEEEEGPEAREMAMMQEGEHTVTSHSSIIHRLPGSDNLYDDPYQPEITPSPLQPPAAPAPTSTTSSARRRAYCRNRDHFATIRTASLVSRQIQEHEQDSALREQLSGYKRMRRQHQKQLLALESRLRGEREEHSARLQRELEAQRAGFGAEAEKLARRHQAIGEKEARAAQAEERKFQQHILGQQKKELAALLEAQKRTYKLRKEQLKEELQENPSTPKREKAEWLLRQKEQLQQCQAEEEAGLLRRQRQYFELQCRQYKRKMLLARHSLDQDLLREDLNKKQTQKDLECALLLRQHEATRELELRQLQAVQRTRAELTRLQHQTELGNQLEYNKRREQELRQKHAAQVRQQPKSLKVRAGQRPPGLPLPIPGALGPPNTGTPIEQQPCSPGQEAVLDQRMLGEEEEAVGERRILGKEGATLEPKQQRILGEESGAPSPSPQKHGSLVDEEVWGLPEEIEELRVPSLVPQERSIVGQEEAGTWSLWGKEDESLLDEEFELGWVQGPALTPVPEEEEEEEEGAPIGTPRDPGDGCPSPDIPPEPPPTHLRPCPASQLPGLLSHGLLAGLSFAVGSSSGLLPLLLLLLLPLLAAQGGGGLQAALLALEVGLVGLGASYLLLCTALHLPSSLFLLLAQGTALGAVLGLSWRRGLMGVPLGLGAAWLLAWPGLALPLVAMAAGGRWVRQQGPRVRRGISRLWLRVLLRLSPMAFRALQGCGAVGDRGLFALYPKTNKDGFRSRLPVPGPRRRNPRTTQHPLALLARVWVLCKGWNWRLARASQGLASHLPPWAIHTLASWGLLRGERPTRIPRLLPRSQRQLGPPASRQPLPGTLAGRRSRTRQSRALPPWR
SMILES,observed,technique,tested at,remaining binding [%]
Cc1cnc(Nc2ccc(C(=O)N3CCC(N4CCCC4)CC3)cc2)nc1-c1cc2ccccc2s1,binding,competition with immobilised ligand,1 µM,29
c1cncc(-c2cccc(Nc3nccc(NC4CCCCC4)n3)c2)c1,binding,competition with immobilised ligand,10 µM,94
CC(=O)Nc1c(C(C)=O)c(=O)n(C)c2nc(-c3ccc(Cl)cc3Cl)c(-c3ccc(Cl)cc3)cc12,cell-free assay,competition with immobilised ligand,1 µM,88
F[C@@H]1CCN(c2nccc(-c3cnn4ncccc34)n2)C1,binding,,1 µM,100
COc1cnc(Nc2cccc(S(N)(=O)=O)c2)nc1N1CCN(c2ccccc2)CC1,binding,competition with immobilised ligand,1 µM,86
FC(F)(F)Oc1cccc(-c2cnc3ccc(-c4ccncc4)nn23)c1,binding,competition with immobilised ligand,5 µM,100
CN(CCCC(F)(F)F)c1nccc(-c2cnn3ncccc23)n1,binding,,1 µM,100
COc1ncc2cc3ccccc3nc2c1C#N,cell-free assay,competition with immobilised ligand,5 µM,93
N[C@@H]1CCN(c2nccc(-c3cnn4ncccc34)n2)C1,binding,,1 µM,100
COc1ccc2c(c1)O[C@H](c1ccc(OC)c(OC)c1)C[C@@H]2NC(=O)C1(c2ccc3c(c2)OC(F)(F)O3)CC1,cell-free assay,competition with immobilised ligand,1 µM,98
O=C(Nc1c[nH]nc1C(=O)NC1CCNCC1)c1cc(F)cc(F)c1,binding,competition with immobilised ligand,1 µM,61
CN(C)C(=O)Cn1cc(-c2nc([C@@](C)(c3ccc(-c4cnc(N)nc4)cc3)C3CC3)no2)cn1,cell-free assay,competition with immobilised ligand,1 µM,81
C[C@H]1CCN(c2nccc(-c3cnn4ncccc34)n2)C1,binding,,1 µM,70
CCCCN(CCCC)C(=O)CN1C[C@H](c2cc(OC)c3c(c2)OCO3)[C@@H](C(=O)O)[C@@H]1CC(C)(C)CCC,cell-free assay,competition with immobilised ligand,1 µM,71.1
O=C(c1ccc(Nc2nccc(-c3cc4ccccc4s3)n2)cc1)N1CCC(N2CCCC2)CC1,binding,competition with immobilised ligand,1 µM,71
CN(C)c1nccc(-c2cnn3ncccc23)n1,binding,,1 µM,85
CNC(=O)[C@@H]1CC[C@@H](n2c(-c3ccc4cnccc4c3)nc3ccc(C(=O)NCc4cccc(C(N)=O)c4)cc32)C1,binding,competition with immobilised ligand,1 µM,98
Cc1nc(C2CCN(C(=O)c3ccc(OC(F)(F)F)cc3N)CC2)c2ncc(N3CCN(C)CC3)cc2n1,cell-free assay,competition with immobilised ligand,1 µM,100
CN(c1nccc(-c2cnn3ncccc23)n1)C1CC1,binding,,1 µM,100
Cc1nc(Cc2cccc(C(F)(F)F)c2)sc1-c1ccc(C(N)=O)nc1,cell-free assay,competition with immobilised ligand,1 µM,86
c1cnn2ncc(-c3ccnc(N4CCC45COC5)n3)c2c1,binding,,1 µM,71
O=C(NCCCN1CCOCC1)c1ccc(Nc2nccc(-c3cc4ccccc4s3)n2)cc1,binding,competition with immobilised ligand,1 µM,80
